In ChEMBL document CHEMBL3596186, “Synthesis and biological evaluation of diarylthiazole derivatives as antimitotic and antivascular agents with potent antitumor activity” (Bioorg Med Chem, 2015):
The source made the active and inactive calls. No cut-off for these calls is given here.

Key:
HCT-116 [1] = test: Cell cycle arrest in human HCT116 cells assessed as accumulation at G2/M phase at 1 uM after 24 hrs by flow cytometry (reference value: 20.36%); assay type: functional
HCT-116 [2] = test: Antitumor activity against human HCT116 cells xenografted in Balb/c athymic nude mouse assessed as tumor growth inhibition at 50 mg/kg, ip administered daily after 42 days; assay type: functional; conditions: HCT-116, ip, 1008 h, read-out: TGI
Summary of the method: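 Female Balb/C athymic nude mice, 5-6 weeks old, implanted s.c. in the right flank with HCT116 cells in 100 µL HBSS. Tumor volume (π/6 × L × W²) and body weight measured every 2 days. Inhibition = (1 − treated/control tumor weight) × 100%.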

A549 = test: Antiproliferative activity against human A549 cells after 48 hrs by MTT assay; assay type: functional, cell-based; conditions: A549, 48 h
Summary of the method: (§1)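 HCT116, HepG2, SMMC-7721, SK-OV-3 and A2780s grown in DMEM; A549 and MCF-7 in RPMI-1640; all with 10% FBS and penicillin/streptomycin at 37 °C, 5% CO2. Log-phase cells at 40,000-50,000 cells/mL treated with graded concentrations for 48 h. MTT 3 h, DMSO solubilization, A570. IC50 from percent growth versus untreated control; mean ± SEM of ≥3 independent dose-response experiments.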

HCT-116 [3] = test: Induction of apoptosis in human HCT116 cells assessed as early apoptotic cells at 1 uM after 24 hrs by annexin V/propidium iodide staining-based flow cytometry (reference value: 2.83%); assay type: functional
Summary of the method: (§2)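 HCT116 cells treated with compound or DMSO for 24 or 48 h, trypsinized, washed twice in PBS and dual-stained with annexin-V and PI. Analysed by flow cytometry: early apoptotic cells scored as annexin-V+/PI−, late apoptotic cells as annexin-V+/PI+.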

HepG2 [4] = test: Induction of apoptosis in human HepG2 cells assessed as necrotic cells at 0.5 uM after 24 hrs by annexin V/propidium iodide staining-based flow cytometry (reference value: 1.59%); assay type: functional
SK-OV-3 [5] = test: Antitumor activity against human SKOV3 cells xenografted in Balb/c athymic nude mouse assessed as tumor growth inhibition at 20 mg/kg, ip administered daily after 42 days; assay type: functional; conditions: SK-OV-3, ip, 1008 h, read-out: TGI
Summary of the method: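 Female Balb/C athymic nude mice, 5-6 weeks old, bearing s.c. right-flank SK-OV-3 xenografts implanted in HBSS. At about 100 mm3, groups of 6 given vehicle, 5-FU 10 mg/kg or compound 20 mg/kg i.p. daily. Tumors measured every 2 days (π/6 × L × W²); inhibition = (1 − treated/control tumor weight) × 100%.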

HepG2 [6] = test: Cell cycle arrest in human HepG2 cells assessed as accumulation at S phase at 0.2 uM after 24 hrs by flow cytometry (reference value: 23.97%); assay type: functional
SK-OV-3 [7] = test: Antiproliferative activity against human SKOV3 cells after 48 hrs by MTT assay; assay type: functional, cell-based; conditions: SK-OV-3, 48 h; summary of the method: as §1
HepG2 [8] = test: Cell cycle arrest in human HepG2 cells assessed as accumulation at G1 phase at 0.2 uM after 24 hrs by flow cytometry (reference value: 62.74%); assay type: functional
HUVEC = test: Antivascular activity against HUVEC assessed as aggregation of cells in small clumps at 250 to 500 nM after 8 hrs by Matrigel assay; assay type: functional, cell-based; conditions: Homo sapiens
Summary of the method: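 Wells of prechilled plates coated with Matrigel and solidified 45 min at 37 °C. HUVECs (1 × 10^4) in EBM-2 containing compound (125-500 nM) seeded onto the gel and incubated 8 h at 37 °C. Capillary networks photographed at 100×; tubule numbers and line lengths counted manually.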

HCT-116 [9] = test: Cell cycle arrest in human HCT116 cells assessed as accumulation at G1 phase at 0.2 uM after 24 hrs by flow cytometry (reference value: 53.98%); assay type: functional
HepG2 [10] = test: Induction of apoptosis in human HepG2 cells assessed as early apoptotic cells at 0.5 uM after 24 hrs by annexin V/propidium iodide staining-based flow cytometry (reference value: 0.87%); assay type: functional
HepG2 [11] = test: Induction of apoptosis in human HepG2 cells assessed as late apoptotic cells at 0.2 uM after 24 hrs by annexin V/propidium iodide staining-based flow cytometry (reference value: 3.74%); assay type: functional
MCF7 = test: Antiproliferative activity against human MCF7 cells after 48 hrs by MTT assay; assay type: functional, cell-based; conditions: MCF7, 48 h; summary of the method: as §1
HCT-116 [12] = test: Cell cycle arrest in human HCT116 cells assessed as accumulation at G2/M phase at 0.5 uM after 24 hrs by flow cytometry (reference value: 20.36%); assay type: functional
HepG2 [13] = test: Induction of apoptosis in human HepG2 cells assessed as viable cells at 1 uM after 24 hrs by annexin V/propidium iodide staining-based flow cytometry (reference value: 89.8%); assay type: functional; conditions: HepG2, 24 h, read-out: Activity
HepG2 [14] = test: Induction of apoptosis in human HepG2 cells assessed as necrotic cells at 0.2 uM after 48 hrs by annexin V/propidium iodide staining-based flow cytometry (reference value: 1.59%); assay type: functional
HCT-116 [15] = test: Induction of apoptosis in human HCT116 cells assessed as late apoptotic cells at 0.2 uM after 24 hrs by annexin V/propidium iodide staining-based flow cytometry (reference value: 1.71%); assay type: functional; summary of the method: as §2
HepG2 [16] = test: Induction of apoptosis in human HepG2 cells assessed as viable cells at 0.2 uM after 48 hrs by annexin V/propidium iodide staining-based flow cytometry (reference value: 89.8%); assay type: functional; conditions: HepG2, 48 h, read-out: Activity
HepG2 [17] = test: Cell cycle arrest in human HepG2 cells assessed as accumulation at G2/M phase at 0.2 uM after 24 hrs by flow cytometry (reference value: 11.29%); assay type: functional
[18] = Antiproliferative activity against human A2780S cells after 48 hrs by MTT assay; assay type: functional, cell-based; conditions: A2780, 48 h; summary of the method: as §1
HCT-116 [19] = test: Induction of apoptosis in human HCT116 cells assessed as necrotic cells at 0.2 uM after 48 hrs by annexin V/propidium iodide staining-based flow cytometry (reference value: 3.49%); assay type: functional
Mus musculus = test: Toxicity in Balb/c athymic nude mouse xenografted with human HCT116 cells assessed as change in feeding and animal behavior at 20 to 50 mg/kg, ip administered daily; assay type: organism-based, HCT-116; conditions: in vivo

IC50 (A549): 84 nM
IC50 (SK-OV-3 [7]): 14.2 nM
IC50 (MCF7): 100 nM
SMILES: CCOc1ccc(-c2nc(N)sc2-c2cc(OC)c(OC)c(OC)c2)cc1
Activity (HCT-116 [1]): 9.22%
inhibition in vivo at 50 mg/kg (HCT-116 [2]): 55.1%
Activity (HCT-116 [3]): 17.6%
Activity (HepG2 [4]): 0.81%
inhibition in vivo at 20 mg/kg (SK-OV-3 [5]): 49.6%
Activity (HepG2 [6]): 29.88%
Activity (HepG2 [8]): 50.57%
Activity (HUVEC): Active
Activity (HCT-116 [9]): 29.2%
Activity (HepG2 [10]): 11.2%
Activity (HepG2 [11]): 6.51%
Activity (HCT-116 [12]): 68.04%
viability at 1 µM (HepG2 [13]): 65.4%
Activity (HepG2 [14]): 0.79%
Activity (HCT-116 [15]): 8.08%
viability at 0.2 µM (HepG2 [16]): 28.5%
Activity (HepG2 [17]): 19.56%
IC50 [18]: 16 nM
Activity (HCT-116 [19]): 5.36%
Activity (Mus musculus): Non-toxic
